This note sets out measurements from ChEMBL document CHEMBL4680104, “Structure-Based Optimization of Small-Molecule Inhibitors for the β-Catenin/B-Cell Lymphoma 9 Protein-Protein Interaction” (J Med Chem, 2018).

The source made the active and inactive calls. No cut-off for these calls is given here.

The test system of data set [1] is SW480. Put plainly: Cytotoxicity in human SW480 cells assessed as reduction in cell viability incubated for 72 hrs by MTS assay. The conditions noted are these: SW480, 72 h. It is filed as functional, cell-based. In outline: (§1)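 Cells seeded at 5 × 10^3 cells/well, kept overnight at 37 °C, then exposed to inhibitors at various concentrations for 72 h. Viability read with a freshly mixed PMS (0.92 mg/mL) : MTS (2 mg/mL) reagent at 1:19, incubated 3 h at 37 °C, A490 measured. […] Triplicate; mean ± SD.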
(Tetrazolium assays rely on reduction of a dye to a coloured formazan, in cell work by metabolically active cells.)

Data set [2] concerns HCT-116. Kind of data set: Cytotoxicity in human HCT-116 cells assessed as reduction in cell viability incubated for 72 hrs by MTS assay. Type of data set: functional, cell-based. The conditions noted are these: HCT-116, 72 h. In outline:
as §1

The test system of data set [3] is MDA-MB-231. Put plainly: Cytotoxicity in human MDA-MB-231 cells assessed as reduction in cell viability incubated for 72 hrs by MTS assay. It is filed as functional, cell-based. The conditions noted are these: MDA-MB-231, 72 h. Summed up: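 Triple-negative breast cancer line seeded at 5 × 10^3 cells/well, held overnight at 37 °C, then exposed to inhibitor over a concentration range for 72 h. Viability read out with a fresh 1:19 mix of PMS (0.92 mg/mL) and MTS (2 mg/mL), incubated 3 h at 37 °C, A490 measured.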

Data set [4] relates to A549. Kind of data set: Cytotoxicity in human A549 cells assessed as reduction in cell viability incubated for 72 hrs by MTS assay. Type of data set: functional, cell-based. The conditions noted are these: A549, 72 h. In outline: as §1
The target in data set [5] is T1, beta-catenin-B-cell lymphoma 9 protein complex (Homo sapiens, UniProt P35222).
T1 sequence (P35222 whole entry): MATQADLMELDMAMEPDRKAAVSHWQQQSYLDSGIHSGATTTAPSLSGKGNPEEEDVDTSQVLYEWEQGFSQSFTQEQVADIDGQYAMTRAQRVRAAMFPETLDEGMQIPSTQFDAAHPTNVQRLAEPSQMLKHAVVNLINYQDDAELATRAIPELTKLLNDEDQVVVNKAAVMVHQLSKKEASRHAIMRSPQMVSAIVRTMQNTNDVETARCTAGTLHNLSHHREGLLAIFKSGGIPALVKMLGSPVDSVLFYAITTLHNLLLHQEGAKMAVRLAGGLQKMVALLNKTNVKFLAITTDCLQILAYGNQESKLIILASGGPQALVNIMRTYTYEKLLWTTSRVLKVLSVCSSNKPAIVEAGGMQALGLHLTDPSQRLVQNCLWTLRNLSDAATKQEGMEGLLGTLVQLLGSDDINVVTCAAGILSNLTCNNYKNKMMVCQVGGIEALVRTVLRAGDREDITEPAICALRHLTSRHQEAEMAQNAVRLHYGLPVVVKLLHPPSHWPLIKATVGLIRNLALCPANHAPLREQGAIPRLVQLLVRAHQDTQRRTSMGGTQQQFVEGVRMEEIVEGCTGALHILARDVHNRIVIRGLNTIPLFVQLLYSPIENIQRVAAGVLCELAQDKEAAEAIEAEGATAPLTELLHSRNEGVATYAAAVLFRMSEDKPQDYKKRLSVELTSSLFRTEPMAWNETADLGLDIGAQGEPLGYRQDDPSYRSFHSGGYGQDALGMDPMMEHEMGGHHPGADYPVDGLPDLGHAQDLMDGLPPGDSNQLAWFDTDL
T1 sequence (O00512 whole entry): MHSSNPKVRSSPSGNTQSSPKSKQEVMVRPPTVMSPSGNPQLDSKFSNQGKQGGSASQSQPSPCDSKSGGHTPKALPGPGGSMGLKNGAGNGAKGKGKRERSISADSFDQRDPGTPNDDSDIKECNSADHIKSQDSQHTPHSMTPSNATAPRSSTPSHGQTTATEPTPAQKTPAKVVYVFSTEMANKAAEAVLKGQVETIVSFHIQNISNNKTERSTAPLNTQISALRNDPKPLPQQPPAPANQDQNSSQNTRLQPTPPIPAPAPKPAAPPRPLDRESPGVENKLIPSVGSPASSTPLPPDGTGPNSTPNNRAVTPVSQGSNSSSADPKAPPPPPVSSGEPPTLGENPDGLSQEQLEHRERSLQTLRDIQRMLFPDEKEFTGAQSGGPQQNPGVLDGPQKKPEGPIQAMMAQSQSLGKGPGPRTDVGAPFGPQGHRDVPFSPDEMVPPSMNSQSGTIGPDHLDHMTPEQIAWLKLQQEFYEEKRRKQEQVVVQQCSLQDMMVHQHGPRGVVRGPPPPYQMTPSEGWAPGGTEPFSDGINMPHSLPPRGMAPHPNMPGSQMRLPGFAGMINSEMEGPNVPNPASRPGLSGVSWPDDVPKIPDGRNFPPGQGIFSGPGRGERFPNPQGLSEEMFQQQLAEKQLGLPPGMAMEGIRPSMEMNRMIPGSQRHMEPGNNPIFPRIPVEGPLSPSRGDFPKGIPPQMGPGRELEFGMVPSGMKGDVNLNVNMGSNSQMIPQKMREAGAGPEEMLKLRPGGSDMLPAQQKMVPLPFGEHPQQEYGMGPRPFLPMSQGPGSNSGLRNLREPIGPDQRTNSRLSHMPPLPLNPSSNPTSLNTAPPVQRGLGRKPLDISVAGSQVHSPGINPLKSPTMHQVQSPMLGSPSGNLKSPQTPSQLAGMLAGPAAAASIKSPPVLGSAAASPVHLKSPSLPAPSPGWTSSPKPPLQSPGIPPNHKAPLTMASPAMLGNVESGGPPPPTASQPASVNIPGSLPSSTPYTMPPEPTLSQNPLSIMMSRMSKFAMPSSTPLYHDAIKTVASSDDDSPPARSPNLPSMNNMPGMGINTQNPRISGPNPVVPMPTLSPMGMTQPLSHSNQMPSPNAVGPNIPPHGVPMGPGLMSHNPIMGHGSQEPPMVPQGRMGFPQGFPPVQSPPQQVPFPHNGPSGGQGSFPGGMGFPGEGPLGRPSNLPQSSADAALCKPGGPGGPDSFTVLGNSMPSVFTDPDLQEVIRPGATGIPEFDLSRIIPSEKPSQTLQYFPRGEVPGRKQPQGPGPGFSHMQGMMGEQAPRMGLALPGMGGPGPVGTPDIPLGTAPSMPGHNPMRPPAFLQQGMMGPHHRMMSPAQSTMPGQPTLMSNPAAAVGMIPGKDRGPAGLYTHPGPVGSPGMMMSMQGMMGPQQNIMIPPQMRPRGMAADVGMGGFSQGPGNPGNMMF
Kind of data set: Inhibition of protein interaction between beta-catenin (unknown origin)/BCL9 in HEK293 cells transfected with beta-catenin assessed as reduction in Wnt/beta-catenin transactivation incubated for 24 hrs by Wnt-responsive TOP-Flash luciferase reporter assay. Type of data set: cell-based. Summed up:
(§2)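 HEK293 cells were cotransfected using FuGENE6 with 45 ng TOPFlash or FOPFlash reporter, 135 ng pcDNA3.1-β-catenin and 20 ng pCMV-RL normalization reporter. After 24 h in DMEM with 10% FBS at 37 °C, inhibitors or DMSO were added for 24 h. Reporter activity was read with a dual luciferase system, normalized, and compared with DMSO-treated cells. Triplicate.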
Background: In a reporter assay the amount or activity of a reporter protein is the signal.

Data set [6] addresses T1, beta-catenin-B-cell lymphoma 9 protein complex. Kind of data set: Inhibition of protein interaction between beta-catenin (unknown origin)/BCL9 in human SW480 cells transfected with beta-catenin assessed as reduction in Wnt/beta-catenin transactivation incubated for 24 hrs by Wnt-responsive TOP-Flash luciferase reporter assay. Type of data set: cell-based.
Data set [7] concerns SW480. Kind of data set: Cytotoxic activity in human SW480 cells at 800 uM incubated for 4 hrs by LDH release assay. Type of data set: cell-based. The conditions noted are these: sw480, 4 h. Summed up:
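SW480 cells were seeded at 2 × 10^4 cells/well and kept overnight at 37 °C. They were then exposed to a range of inhibitor concentrations for 4 h. LDH in the culture supernatant was measured with a diagnostic kit by absorbance at 490 nm. Percent cytotoxicity was calculated from experimental release against maximum release, with background subtracted. Run in triplicate.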

The target in data set [8] is T2, beta-catenin-B-cell lymphoma 9 protein complex (Homo sapiens) (UniProt P35222+O00512). Put plainly: Inhibition of protein interaction between beta-catenin (unknown origin)/BCL9 in HEK293 cells transfected with beta-catenin assessed as reduction in Wnt/beta-catenin transactivation incubated for 24 hrs by Wnt-responsive FOP-Flash luciferase reporter assay. Type of data set: cell-based. In outline: as §2

Data set [9] can be described thus: Effect on HPRT mRNA expression in human SW480 cells at 5 uM incubated for 24 hrs by qPCR analysis relative to control. Type of data set: ADME, cell-based. The conditions noted are these: read-out: FC. In outline:
(§3)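 SW480 cells at 1 × 10^6/mL were treated with inhibitor for 24 h. Total RNA was extracted with TRIzol and cDNA made by first-strand synthesis. SYBR green qPCR used human HPRT primers, with CT values normalised to GAPDH as internal reference. Performed in triplicate.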

Data set [10] can be described thus: Effect on HPRT mRNA expression in human SW480 cells at 10 uM incubated for 24 hrs by qPCR analysis relative to control. Type of data set: ADME, cell-based. The conditions noted are these: read-out: FC. In outline: as §3
For orientation: Quantitative PCR measures a nucleic acid by following its amplification.

Data set [11] in a line: Effect on HPRT mRNA expression in human SW480 cells at 20 uM incubated for 24 hrs by qPCR analysis relative to control. Type of data set: ADME, cell-based. To be noted: read-out: FC. In outline: as §3
Data set [12] addresses T2, beta-catenin-B-cell lymphoma 9 protein complex (Homo sapiens). Kind of data set: Inhibition of protein interaction between beta-catenin (unknown origin)/BCL9 in human HEK293 cells transfected with beta-catenin assessed as reduction in Wnt/beta-catenin transactivation incubated for 24 hrs by Wnt-responsive FOP-Flash luciferase reporter assay.
Data set [13] is described as follows: Inhibition of protein interaction between C-terminal 6x-histidine tagged full-length beta-catenin (1 to 781 residues) (unknown origin)/N-terminal biotinylated human E-cadherin (824 to 877 residues) incubated for 1 hr by Alpha-screen competitive inhibition assay. Summed up:
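Full-length β-catenin (residues 1–781) with a C-terminal His6 tag was expressed in E. coli BL21(DE3) after IPTG induction at 20 °C. It was purified by Ni-NTA, anion-exchange and size-exclusion chromatography. For the assay, 40 nM β-catenin was preincubated for 30 min at 4 °C with 5 nM biotinylated BCL9 or 10 nM biotinylated E-cadherin. Inhibitor was then added for 1 h at 4 °C, followed by 10 μg/mL donor and acceptor beads for 1 h at 4 °C. IC50 was obtained by nonlinear fit and converted to Ki by the Nikolovska-Coleska method. Triplicate, mean ± SD.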

The IC50 is the concentration that gives 50% inhibition. In the case of `Cl.Cl.Fc1ccc(-c2cc(-c3ccc4cc(O[C@H]5CCNC5)c(-c5ccc(F)c(F)c5)cc4n3)ccc2O[C@H]2CCNC2)cc1`, the 50% inhibitory concentration (IC50) in data set [1] came out at 3.6 µM; in data set [2] it was 9.6 µM; in [3] it was 15 µM; in data set [4], 23 µM; in data set [5], 26 µM; in [6] it was 12 µM. Further, the Activity result in [7] is “Non-Toxic”. The inhibition result in data set [8] and in [12] was “Active” in each case. Also, the fold induction at 5 µM in [9] is 0.369. Further, in data set [10], the fold induction at 10 µM was found to be 0.319. Moreover, the fold induction at 20 µM in data set [11] was determined as 0.0612.
A word on the Ki: it is a dissociation constant, usually derived from enzyme kinetics or from competition with a known ligand. Low values mean tighter binding, high ones weaker binding. `Cl.Cl.O=C(Nc1ccc(O[C@@H]2CCNC2)c(-c2cccc(-c3nn[nH]n3)c2)c1)c1ccc(O[C@H]2CCNC2)c(-c2ccc3ccsc3c2)c1`: the Ki in data set [13] was over 915 µM. Also, the IC50 worked out at 150 µM in [1]; 240 µM in data set [2]; 430 µM in data set [4]; 50 µM in data set [5]; 43 µM in data set [6]. Moreover, the Activity result in data set [7] was “Non-Toxic”. Moreover, the inhibition entry in [8] and in data set [12] was “inactive” each time.
